MrgX1 antag: antagonists of human MrgX1 receptor | MRGX1-HEK293 calcium flux, Fluo-4, BAM8-22 antagonism; active compounds read low | B-score at 10 µM | 310,000 tested, 1.3% active;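 active = calcium-response B-score plate-corrected more than 3 library SD below zero, starting fluorescence within 5 deviations, no agonist response on first addition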;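 note: peak minus trough fluorescence over baseline after final BAM8-22 challenge near maximal dose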
Target sequence (Q96LB2 whole entry, looked up): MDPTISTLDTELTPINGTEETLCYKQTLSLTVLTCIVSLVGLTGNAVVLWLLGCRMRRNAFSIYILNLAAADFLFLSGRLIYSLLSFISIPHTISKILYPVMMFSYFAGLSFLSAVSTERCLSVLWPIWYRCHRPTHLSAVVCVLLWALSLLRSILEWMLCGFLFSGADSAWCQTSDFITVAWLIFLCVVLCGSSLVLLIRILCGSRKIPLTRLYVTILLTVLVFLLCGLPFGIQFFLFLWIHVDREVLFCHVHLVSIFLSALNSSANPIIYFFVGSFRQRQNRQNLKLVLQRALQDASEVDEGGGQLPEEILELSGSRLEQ
RGS4 act: RGS4 potentiation or activation | HEK293 M3R/inducible RGS4, carbachol calcium flux Fluo4; active compounds read low | B-score at 10 µM | 310,000 tested, 0.92% active | AID 463111;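 active = B-score of the integrated calcium signal more than 4 SD below the library mean, with starting fluorescence not abnormally high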;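 note: negative B-score means reduced calcium response which marks RGS4 activation or potentiation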
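Material: M3R-expressing HEK293 line, RGS4 induced by doxycycline | Schedule: Overnight RGS4 induction, 30 min dye load 37 °C, 20 min compound RT | Measured by: Fluo4 fluorescence kinetic imaging of calcium | Read-out: Integrated calcium ratio converted to B score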
MrgX1 PAM: allosterically activates human MrgX1 receptor signaling; Q96LB2; MrgX1-HEK293, Fluo-4 calcium flux, FDSS; active compounds read high; B-score at 10 µM; 310,000 tested, 0.63% active; AID 588675;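 active = plate-corrected calcium response at least 3 library SD above typical, normal starting fluorescence, not activating the receptor alone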;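 note: compound read alongside a low EC10 to EC30 dose of BAM8-22 agonist; peak minus trough fluorescence over baseline measured at the second addition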
MrgX1 agonist: human MrgX1 receptor agonism, primary screen; Q96LB2; MrgX1-HEK293 cells, Fluo-4 calcium fluorescence, agonist mode; active compounds read high; 310,000 tested, 0.44% active; B-score at 10 µM;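 active = calcium response B-score plate-corrected fluorescence ratio at least 3 library SD, with starting fluorescence B-score inside 5 SD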
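Assay system: MrgX1-expressing HEK293 cells / Amount: fifteen thousand cells per well / Doses: test compound in the initial addition of three / Timing: cells plated overnight, dye loaded 0.5 h 37 °C, 0.5 h room temperature / Technique: kinetic calcium dye fluorescence, Fluo-4 NW / Control set: positive and negative controls per plate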
RGS4 block: human RGS4 inhibition | P49798 | B-score at 10 µM | 310,000 tested, 0.45% active | AID 463165 | HEK293 M3R/RGS4 inducible, Fluo-4 calcium flux; active compounds read high; triggered by carbachol at its EC20;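 active = B-score, a plate-corrected calcium signal, over three deviations above library mean, with baseline fluorescence within five deviations of library mean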;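 note: RGS4 expression induced by doxycycline in cells with stable M3 receptor; B-score is computed from the integrated fluorescence ratio over baseline after carbachol; higher B-score means a larger calcium signal and so more RGS4 inhibition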
Target sequence (P49798 whole entry, looked up): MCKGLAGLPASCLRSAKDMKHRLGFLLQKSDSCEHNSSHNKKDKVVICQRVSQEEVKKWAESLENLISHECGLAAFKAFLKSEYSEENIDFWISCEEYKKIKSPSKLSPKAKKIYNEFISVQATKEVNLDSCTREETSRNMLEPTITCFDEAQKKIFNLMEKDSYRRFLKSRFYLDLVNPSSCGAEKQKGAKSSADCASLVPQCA
RGS4 block valid: validation of RGS4 inhibitors; 1,700 tested, 65% active; shares compounds with RGS4 block; calcium response, % at 10 µM; HEK293 M3R/RGS4, carbachol calcium Fluo-4 fluorescence; carbachol added at its EC20; 0 = buffer wells, 100 = carbachol control; AID 492999;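 active = duplicate-averaged calcium response above the buffer-only control mean plus 5 SD of those controls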;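 note: integrated fluorescence ratio F max minus min over baseline F0; higher response in RGS4-induced cells means RGS4 inhibition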
RGS4 uninduced: non-induced cell nonspecific activity of RGS4 inhibitors; shares compounds with RGS4 block; HEK293 M3R non-induced, carbachol calcium Fluo-4; submaximal (EC20) carbachol stimulus; buffer wells 0%, carbachol control wells 100%; 1,900 tested, 20% active; activity (percent), % at 10 µM; call rule not given here;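 note: RGS4 induction absent so cells express M3R without RGS4; higher means more calcium signal and flags a non-specific hit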
RGS4 inh ctr2: signal in non-induced cells without carbachol, RGS4 inhibitor counter-screen. HEK293 M3R/RGS4 non-induced, Fluo-4 calcium, no carbachol; normalised: buffer wells 0%, carbachol wells 100%. shares compounds with RGS4 block. calcium response (agonist-mode artifact), % at 10 µM. 1,900 tested, 22% active;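 active = duplicate-averaged calcium rise in uninduced cells above buffer wells' mean plus 5 SD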
Active calls of the source: *; i = inactive; . = no result shown. Only some compounds are listed: those with a hit (about 3.5% of all), similar ones and a draw of the others.

SMILES | MrgX1 antag | RGS4 act | MrgX1 PAM | MrgX1 agonist | RGS4 block | RGS4 block valid | RGS4 uninduced | RGS4 inh ctr2
CCOC(=O)c1oc2ccccc2c1COC(=O)CNC(=O)c1ccco1 | i | i | i | i | i | . | . | .
CNC(=O)c1nnsc1S(=O)c1ccc(Cl)cc1 (stereo unspecified) | . | i | . | . | 7.3* | 29.5%* | i | 13.5%*
COc1ccc(S(=O)(=O)N2CCCCC2)cc1NC(=O)c1ccc2ccccc2n1 | i | i | i | i | i | . | . | .
CCOC(=O)C1CCN(S(=O)(=O)c2ccc3c(c2)CCCN3C(C)=O)CC1 | i | i | i | i | i | . | . | .
Cc1ccc(C(=O)C(OC(=O)CNS(=O)(=O)c2ccccc2)c2ccccc2)cc1 (stereo unspecified) | i | i | i | i | i | . | . | .
CN(C)CCCN(C(=O)CCSc1ccccc1)c1nc2cc3c(cc2s1)OCO3 | i | i | i | i | i | . | . | .
O=C(c1cccs1)C1CCCN(Cc2nc(Cc3ccccc3F)no2)C1 (stereo unspecified) | i | i | i | i | i | . | . | .
COC(=O)c1ccc(Cn2cc(/C=C\[N+](=O)[O-])c3ccccc32)o1 | i | i | i | i | 5.38* | 67.0%* | 48.0%* | 40.0%*
CCN(CC)CCNC(=O)c1ccc(NC(=O)Cc2ccccc2F)cc1 | i | i | i | i | i | . | . | .
O=C(NCCc1ccccc1)c1cccc(N2CCCC2=O)c1 | i | i | i | i | i | . | . | .
C#CCOCCOCCOCCNc1nc(N2CCN(C(=O)CCCCCCCCCCNC(=O)[C@H](CCCCN)n3cc(CCO)nn3)CC2)nc(N2CCN(C(=O)CCCCCCCCCCNC(=O)[C@H](CCCCN)n3cc(CCO)nn3)CC2)n1 | i | . | i | i | . | . | . | .
Cc1nc2ccccc2c2oc(C(=O)NC3CC3)cc12 | i | i | i | i | i | . | . | .
Oc1c(Br)cc(Br)cc1C=Nc1ccc2c(c1)OCO2 | i | i | i | i | i | i | i | 48.0%*
COc1ccc(-c2sc3ccccc3c2C#CCO)cc1 | i | i | i | i | i | i | i | i
CCOC(=O)/C(=C\c1cccnc1)C(=O)c1cc(C(C)=O)c(Nc2ccccc2)s1 | i | i | i | i | 6.36* | 42.0%* | i | 9.5%*
O=C(Nc1ccc(NC(=O)c2cc3ccccc3o2)cc1)c1ccc2c(c1)OCCO2 | i | i | i | i | i | . | . | .
CCCCC(=O)NS(=O)(=O)c1ccc(N=NN(CC)CC)cc1 | i | i | i | i | i | . | . | .
O=C(c1cc(-c2ccccc2)n[nH]1)N1CCc2c([nH]c3ccccc23)C1c1ccccn1 (stereo unspecified) | i | i | i | i | 7.34* | 27.0%* | 30.5%* | i
CCN(C#N)c1nc(NC(C)C)nc(NC(C)(C)C)n1 | i | i | i | i | 5.07* | 7.0%* | i | i
CCc1sc(C(C2C(=O)CC(C)(C)CC2=O)C2C(=O)CC(C)(C)CC2=O)cc1[N+](=O)[O-] | i | i | i | 52.3* | 30.5* | 30.5%* | i | 121.0%*
CC1(C)CC(=O)C2=C(C1)OC1=C(C(=O)CC(C)(C)C1)C2c1cc([N+](=O)[O-])cc([N+](=O)[O-])c1O | i | i | i | i | i | . | . | .
CCOC(=O)[C@@H]1[C@H]2COc3ccccc3[C@@H]2N2C(=O)N(c3ccc(OC)cc3)C(=O)[C@]12C | i | i | i | i | i | i | i | 7.5%*
COC(=O)C1=C(CS(=O)(=O)c2ccc(Cl)cc2)NC(=O)NC1c1ccc(O)c(OC)c1 (stereo unspecified) | i | i | i | i | i | i | i | i
CC1Cc2ccccc2N1Cc1cc(=O)n2ccsc2n1 (stereo unspecified) | i | . | i | i | . | . | . | .
Cc1ccc(/C=C/C(=O)NCCc2cccc(Cl)c2)o1 | i | i | i | i | 6.88* | 24.5%* | i | i
SMILES | MrgX1 antag | RGS4 act | MrgX1 PAM | MrgX1 agonist | RGS4 block | RGS4 block valid | RGS4 uninduced | RGS4 inh ctr2
Cc1ccc(S(=O)(=O)N2CCN(C(=O)COC(=O)C3CCC3)CC2)c(C)c1 | i | i | i | i | i | . | . | .
CCOc1ccc(-c2c(C(=O)N/N=C/c3ccc(OC(C)C)cc3)nnn2-c2nonc2N)cc1 | i | i | i | i | i | . | i | i
CCCc1cc(=O)[nH]c(SCC(=O)Nc2nc(-c3ccccc3)cs2)n1 | i | i | i | i | i | . | . | .
O=C(NCC1CCCCC1)c1cccnc1Cl | i | i | i | i | i | . | . | .
C[C@H](O)C(=O)C1=Nc2c(nc(N)[nH]c2=O)NC1 | i | . | i | i | . | . | . | .
COC(=O)NNC(=O)c1ccc(Cl)cc1Cl | i | i | i | i | i | . | . | .
COc1ccc(C2C(C#N)=C(N)OC3=C2C(=O)CC(C)(C)C3)c([N+](=O)[O-])c1OC (stereo unspecified) | i | i | i | i | i | . | . | .
O=c1cc(CN2CC(O)Cc3ccc4ccccc4c32)nc2sccn12 (stereo unspecified) | i | i | i | i | 5.97* | 20.5%* | i | i
O=C(NCc1ccco1)c1nc2c(nnn2Cc2cccc(Cl)c2)c(=O)[nH]1 | i | i | i | i | 7.95* | 21.5%* | i | i
Cc1ccc(C(=O)Nc2cccc(C(=O)NCc3ccccc3)c2)o1 | i | i | i | i | i | . | . | .
O=C(NCc1ccccc1)c1n[nH]nc1-c1ccccc1O | i | i | i | i | i | . | . | .
CCOC(=O)/C(C#N)=C/c1cn(CCC(=O)O)nc1-c1cccc(Br)c1 | i | i | i | i | i | . | i | i
COc1ccc(/C=N/n2cc(-c3ccc(OC)cc3)nc2N)cc1 | i | i | i | i | 37.4* | 24.0%* | i | i
CC1CC(C)CN(CCCn2c(=S)[nH]c3ccccc3c2=O)C1 (stereo unspecified) | i | i | i | i | 12.8* | 92.0%* | 77.0%* | 11.0%*
Cc1ccc(-c2cc(-c3ccccc3)c(C#N)c(N)n2)o1 | i | i | i | i | 7.68* | 5.5%* | i | i
N#Cc1c(-c2ccco2)cc(-c2ccc(F)cc2)nc1N | i | i | i | i | 6.32* | 7.0%* | i | 24.5%*
CCOc1ccc(NC(=O)CN(C)C(=O)c2cc(S(=O)(=O)N3CCCCC3)ccc2C)cc1OCC | i | i | i | i | i | . | . | .
